Compound activity (PubChem)
An excerpt weighted towards active compounds, which were near 1.8% of everything screened.
CHRM4 antagonist: blocks acetylcholine activation of human M4 receptor. P08173. CHO-hM4 cells, ACh EC80, Fluo-8 calcium fluorescence. inhibition, % at 3 µM. 360,000 compounds, 0.73% hits. AID 624125;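 active = inhibition above its plate's cutoff, the mean inhibition of sample wells plus 3 SD, cut at about 27% in these data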;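 also: 0% = acetylcholine EC80 with DMSO and 100% = DMSO without agonist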
Target sequence (P08173 whole entry, looked up): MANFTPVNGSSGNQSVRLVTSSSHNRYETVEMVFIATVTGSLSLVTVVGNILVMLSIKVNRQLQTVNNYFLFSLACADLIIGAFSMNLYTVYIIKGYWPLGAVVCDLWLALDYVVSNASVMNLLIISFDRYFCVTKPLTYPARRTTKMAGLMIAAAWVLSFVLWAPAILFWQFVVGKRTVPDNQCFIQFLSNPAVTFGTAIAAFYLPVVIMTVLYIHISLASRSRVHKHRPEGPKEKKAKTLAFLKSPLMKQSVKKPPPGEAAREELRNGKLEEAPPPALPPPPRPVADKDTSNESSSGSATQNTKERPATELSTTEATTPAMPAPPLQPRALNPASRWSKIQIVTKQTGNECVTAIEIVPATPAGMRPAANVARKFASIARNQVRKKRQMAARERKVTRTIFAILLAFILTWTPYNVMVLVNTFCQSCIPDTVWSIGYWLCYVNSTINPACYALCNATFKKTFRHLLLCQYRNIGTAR
M5 antag: CHRM5 antagonism in calcium assay | inhibition, % at 3 µM | AID 624040 | 360,000 compounds, 0.59% hits | CHO-hM5 cells, Fluo-8 calcium fluorescence, ACh EC80 | P08912;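 active = inhibition above a per-plate cutoff, the mean of that plate's test compounds plus 3 SD, cut at about 27% in these data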;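 also: 0% = acetylcholine EC80 with DMSO and 100% = DMSO without agonist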
CHRM4 agonist: CHRM4 agonism in calcium assay. activation, % at 3 µM. 360,000 compounds, 0.14% hits. P08173. CHO-K1 hM4/Gqi5, Fluo-8 calcium fluorescence; vehicle 0%, full acetylcholine response 100%;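 active = activation above the run mean over all test wells plus 3 SD, cut at about 32% in these data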;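 also: peak over basal fluorescence ratio per well then scaled between controls; 0% = DMSO wells and 100% = acetylcholine at EC100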
M4 PAM: potentiates acetylcholine response at human M4 receptor; P08173; CHO-K1 hM4/Gqi5, Fluo-8 calcium fluorescence, ACh EC20; 0% = ACh EC20, 100% = maximal ACh; activation, % at 3 µM; 360,000 compounds, 0.4% hits; AID 624126;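 active = activation above its plate's cutoff, the mean activation of sample wells plus 3 SD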
CHRM5 agonist: CHRM5 agonism in calcium assay. P08912. CHO-K1 hM5 cells, Fluo-8 calcium fluorescence; 0% DMSO wells, 100% maximal acetylcholine response. activation, % at 3 µM. 360,000 compounds, 0.19% hits. AID 624037;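 active = activation above the run's mean over test compounds plus 3 SD, cut at about 23% in these data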;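 also: signal is peak over basal fluorescence ratio across the kinetic read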
M5 PAM: positive allosteric modulators of human muscarinic M5 receptor. P08912. CHO-K1 hM5, Fluo-8 calcium, ACh EC20 PAM; 0% = ACh EC20, 100% = ACh EC100. activation, % at 3 µM. 360,000 compounds, 0.3% hits;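 active = activation above the run cutoff, the mean activation of all test compounds plus 3 SD, cut at about 18% in these data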
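Assay system: CHO-K1 hM5 cells / Incubation: Fluo-8 loading 80 min at 37 °C plus 30 min room temperature / Technique: Fluo-8 calcium dye fluorescence, kinetic read / Repeats: single replicate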
Active calls of the source: *.

SMILES	CHRM4 antagonist	M5 antag	CHRM4 agonist	M4 PAM	CHRM5 agonist	M5 PAM
CCO[C@@H]1OC(C(=O)NCc2ccccc2)=C[C@H](c2csc3ccccc23)[C@H]1CCCO	27*	12	42*	-14	-4	-32
CC(=O)NNc1nc(-c2ccc(C)cc2)cs1	7	2	0	-1	-3	-1
O=C(NCCOc1ccccc1)c1ccccc1[N+](=O)[O-]	-12	5	1	1	1	6
CCn1c(COc2ccccc2)nnc1SCC(=O)C(C)(C)C	-3	-2	4	26*	1	2
COc1cc(C(=O)NN2C(=O)NC3(CCC(C)CC3)C2=O)ccc1OC(F)F (centres undefined)	19	-2	1	3	0	2
CCCC(=O)N1CCC1(C)C(=O)Nc1ccc(-n2cccc2)cc1 (centres undefined)	-7	-3	1	-1	-1	-3
COc1ccccc1CCn1cnc(-c2ccc(Br)cc2)c1C(C)C	10	1	-1	-7	-6	-6
Cc1ccc(S(=O)(=O)N2CCCC(C(=O)N3CCN(c4ccccc4)CC3)C2)cc1 (centres undefined)	-11	29*	11	-5	-6	-12
CC(C)N1CN(c2ccccc2)C(=S)N(c2ccccc2)C1	-16	-1	0	18*	8	2
CC[N+]1(CC(O)COC2CC(C)CC(C)(C)C2)CCOCC1 (centres undefined)	29*	7	0	-33	-18	-6
Cc1ccc(NC(=S)NCCO)c(C)c1	11	-3	1	16*	-3	6
Cc1c(Cl)c(=O)oc2cc(OCC(=O)NCc3cccs3)ccc12	-8	-28	3	2	1	21*
CCN1CCN(CCCNC(=O)C2CCCN(c3nnc(-n4cccc4)s3)C2)CC1 (centres undefined)	-10	-4	0	27*	-2	-2
O=C(c1ccco1)N1CCN(C(=O)c2ccc(Br)o2)CC1	-7	0	2	11	0	-1
C#CCOCCOCCOCCNc1nc(N2CCN(C(=O)CCCCCCCCCCNC(=O)Cn3cc(CCCCCN)nn3)CC2)nc(N2CCN(C(=O)CCCCCCCCCCNC(=O)[C@H]([C@@H](C)CC)n3cc(CCCCN=C(N)N)nn3)CC2)n1	41*	14	-1	-15	-9	-16
CN1C(=O)/C(=C\c2ccc(N(C)C)cc2)OC1=S	4	24	30	-11	96*	-15
N#CC1(NC(=O)CSc2nnc(C3CC3)n2N)CCCCC1	-31	-1	2	8	-1	-4
CC(C)c1ccc(CNC(=O)C(=O)Nc2nccs2)cc1	4	6	0	-5	-3	-1
COc1cc(/C=N/NC(=O)c2nnn(-c3nonc3N)c2C(C)C)ccc1OCc1ccccc1	12	10	14	-5	3	-9
CCC(C)N(CCNC(=O)CC1Oc2ccccc2NC1=O)C1CCCCC1 (centres undefined)	45*	9	0	-14	-6	-10
C1=CC(c2cc3ccccc3o2)OC(CCc2ccccc2)C1 (centres undefined)	-21	-4	-1	9	6	-1
C=C(C)CNC(=O)c1ccc2nc(Cc3ccc(OC)cc3)oc2c1	-2	-1	2	-3	11	7
CCOC(=O)C1(CCOc2ccccc2)CCN(Cc2ccc(OC)c(O)c2)CC1	-7	9	7	-10	-24	-30
O=C(C1CCN(c2ccc(N3CCOCC3)nn2)CC1)N1CCc2ccccc2C1	46*	3	1	-17	-1	1
CCOC(=O)C1CCCN(C(=S)Nc2cccc(Cl)c2C)C1 (centres undefined)	6	11	2	0	28*	-17
SMILES	CHRM4 antagonist	M5 antag	CHRM4 agonist	M4 PAM	CHRM5 agonist	M5 PAM
O=C(CSc1nc2ccccc2s1)Nc1ccc(N2CCOCC2)c(Cl)c1	-3	12	6	3	3	-13
CCOC(=O)C1=C(COC(=O)CNS(=O)(=O)c2ccc(NC(C)=O)cc2)NC(=O)NC1C (centres undefined)	-5	7	2	22*	2	0
COc1cccc(NC(=O)CN(C)C(C)C(=O)NC(=O)NC2CCCCC2)c1 (centres undefined)	-2	2	3	5	1	0
CN(C(=O)c1ccc(NC(=O)Cc2ccc(NC(=O)C3CCCN(C(=O)C4CC4)C3)cc2)cc1)C1CC1 (centres undefined)	-9	-3	1	21	2	8
COc1ccc(-c2sc3ccccc3c2-c2ccc(OCCN(C)C)cc2)cc1	36*	12	4	0	-6	-13
CN1C2CCC1CC(OC(=O)c1c[nH]c3ccccc13)C2 (centres undefined)	-10	2	0	-1	-1	-6
CC(CNC(=O)CCCn1ncn2c(cc3occc32)c1=O)c1ccccc1 (centres undefined)	-5	-15	2	16*	-2	10
COc1ccccc1NC(=O)CSc1nnc(COc2ccc(Cl)cc2)o1	-5	6	3	-4	1	3
CN1C2CCC1CC(OC(c1ccccc1)c1ccccc1)C2 (centres undefined)	99*	99*	2	-44	-18	-33
CCCn1c(NC(=O)CN2C(=O)NC3(CCCCC3)C2=O)nc2ccccc21	-3	-4	2	-3	-1	2
CC(C)C[C@@H](CN)NC(=O)c1nc[nH]c1C(=O)N[C@@H](C)C(=O)CNC[C@H](C)NC(=O)c1nc[nH]c1C(=O)N[C@@H](CC(C)C)C(=O)O	-5	9	0	4	1	-1
c1ccc(-c2noc(-c3ccno3)n2)nc1	-18	2	0	17	-1	4
O=C1Nc2ccc(Cl)cc2C(C#CC2CC2)(C(F)(F)F)O1 (centres undefined)	32*	4	-2	-15	-2	-11
CCOc1ccc(C(=O)NCCCn2ccnc2)cc1	3	0	0	5	-7	18*
COc1ccc(Nc2nc(N3CCCC3)c3ccccc3n2)cc1	6	6	5	1	-2	-4
O=C(CSc1nc2ccccc2c(=O)n1-c1ccc(F)cc1)Nc1cc(S(=O)(=O)N2CCOCC2)ccc1Cl	30*	5	4	-38	2	-9
Cn1c(=O)c(=O)n(C)c2cc(N3CCCCC3)c(NS(=O)(=O)c3ccc([N+](=O)[O-])cc3)cc21	-10	-1	0	5	-4	1
CC(NS(=O)(=O)OCC(Cl)(Cl)Cl)c1ccc(C(C)(C)C)cc1 (centres undefined)	45*	15	4	-13	-11	-25
COc1ccc(-c2cc(=O)oc3cc(OCC(=O)NCC4CCC(C(=O)O)CC4)ccc23)cc1 (centres undefined)	-6	2	0	6	1	1
CN(Cc1ccc2ccccc2c1)C(=O)c1ccc(C(F)(F)F)cc1	25	27*	0	-5	-5	-9
